Active and inactive are the calls of the source. The calls are words filed in the database; no cut-off is given here. Non-standard residues stand in square brackets, D forms with d. Residues, ends and D or L forms follow the SMILES beside them. *: point of attachment. Lys(thiomyristoyl) = CCCCCCCCCCCCCC(=S)NCCCC[C@H](N)C(=O)O; X4 = CN(C)c1ccc(/N=N/c2ccc(CC(=O)*)cc2)cc1; X1 = O=C(Cc1ccc(/N=N/c2ccc(O)cc2)cc1)*
Tests used:
[1] = target: NAD-dependent protein deacylase sirtuin-6 (Homo sapiens) (UniProt Q8N6T7); assay: Inhibition of recombinant human N-terminal polyhis-tagged SIRT6 (1 to 355 residues) defatty-acylase activity expressed in Escherichia coli at 2 uM using SFP3 as substrate measured at 5 mins interval for 60 mins in presence of NAD+ by fluorescence assay relative to control
[2] = target: T1, NAD-dependent protein deacetylase sirtuin-2 (Homo sapiens) (UniProt Q8IXJ6); assay: Time-dependent inhibition of recombinant human SIRT2 defatty-acylase activity at 15.6 to 250 nM using SFP3 as substrate measured at 5 mins interval for 60 mins in presence of NAD+ by fluorescence assay
T1 sequence (whole entry): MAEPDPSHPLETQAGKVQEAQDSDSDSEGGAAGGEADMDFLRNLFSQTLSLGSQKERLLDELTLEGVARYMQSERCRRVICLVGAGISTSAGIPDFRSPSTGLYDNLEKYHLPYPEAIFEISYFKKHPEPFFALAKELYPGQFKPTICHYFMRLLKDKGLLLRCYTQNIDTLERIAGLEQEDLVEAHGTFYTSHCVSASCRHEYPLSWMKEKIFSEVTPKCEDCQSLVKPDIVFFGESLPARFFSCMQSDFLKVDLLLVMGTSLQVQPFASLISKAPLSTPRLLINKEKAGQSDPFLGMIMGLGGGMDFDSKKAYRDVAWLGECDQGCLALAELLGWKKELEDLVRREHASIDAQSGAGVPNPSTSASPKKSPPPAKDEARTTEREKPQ

HeLa = assay: Cytotoxicity against human HeLa cells assessed as reduction in cell viability at 50 uM measured after 72 hrs by CCK8 assay; assay type: functional, cell-based
Summary of the method: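 HeLa cells, 1.0 × 10⁴ per well on PLL-coated plates, grown overnight in DMEM with 10% FBS and penicillin/streptomycin, 37 °C, 5% CO₂. Compounds added in DMEM (2% DMSO stock), range 1.56–50 μM final, for 72 h. CCK-8 reagent then 2 h at 37 °C, absorbance read at 450 nm. DMSO control.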

[3] = target: T1, NAD-dependent protein deacetylase sirtuin-2 (Homo sapiens); assay: Inhibition of recombinant human SIRT2 deacylation activity using H4K16-Ac as substrate measured after 30 mins in presence of NAD+ by HPLC analysis
Summary of the method: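 H4K16-Ac peptide at 100 μM with 500 μM NAD⁺ and 175 nM SIRT2 in Tris-HCl pH 8.0/NaCl/Triton buffer lacking DTT, 0.5% DMSO, 30 min at 37 °C. Inhibitors at 0.01–10 μM. Stopped with HCl in MeOH. Deacetylated product quantified by reversed-phase HPLC at 280 nm.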

[4] = target: T1, NAD-dependent protein deacetylase sirtuin-2 (Homo sapiens); assay: Non-competitive inhibition of recombinant human SIRT2 defatty-acylase activity at 15 to 30 nM using SFP3 as substrate measured at 1 min interval for 30 mins in presence of varying levels of NAD+ by Michaelis-Menten plot analysis
[5] = target: T1, NAD-dependent protein deacetylase sirtuin-2 (Homo sapiens); assay: Inhibition of recombinant human SIRT2 demyristoylase activity using H4K16-Myr as substrate measured after 2 hrs in presence of NAD+ by HPLC analysis
Summary of the method: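 H4K16-Myr at 100 μM with 500 μM NAD⁺ and 175 nM SIRT2 in Tris-HCl pH 8.0/NaCl/Triton buffer without DTT, 0.5% DMSO, 2 h at 37 °C. Inhibitors at 0.1–10 μM; AGK2 at 50 μM, NAM at 500 μM. Stopped with HCl/MeOH. Demyristoylated H4K16 product measured by HPLC at 280 nm. Percent inhibition, n = 3.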

[6] = target: T2, NAD-dependent protein deacetylase sirtuin-1 (Homo sapiens) (UniProt Q96EB6); assay: Inhibition of recombinant human C-terminal His6-tagged SIRT1 (Met1 to Ser747 residues) demyristoylase activity expressed in Escherichia coli at 1 uM using p53(Myr)-AMC as substrate measured after 3 hrs in presence of NAD+ and trypsin by fluorescence assay relative to control
T2 sequence (whole entry): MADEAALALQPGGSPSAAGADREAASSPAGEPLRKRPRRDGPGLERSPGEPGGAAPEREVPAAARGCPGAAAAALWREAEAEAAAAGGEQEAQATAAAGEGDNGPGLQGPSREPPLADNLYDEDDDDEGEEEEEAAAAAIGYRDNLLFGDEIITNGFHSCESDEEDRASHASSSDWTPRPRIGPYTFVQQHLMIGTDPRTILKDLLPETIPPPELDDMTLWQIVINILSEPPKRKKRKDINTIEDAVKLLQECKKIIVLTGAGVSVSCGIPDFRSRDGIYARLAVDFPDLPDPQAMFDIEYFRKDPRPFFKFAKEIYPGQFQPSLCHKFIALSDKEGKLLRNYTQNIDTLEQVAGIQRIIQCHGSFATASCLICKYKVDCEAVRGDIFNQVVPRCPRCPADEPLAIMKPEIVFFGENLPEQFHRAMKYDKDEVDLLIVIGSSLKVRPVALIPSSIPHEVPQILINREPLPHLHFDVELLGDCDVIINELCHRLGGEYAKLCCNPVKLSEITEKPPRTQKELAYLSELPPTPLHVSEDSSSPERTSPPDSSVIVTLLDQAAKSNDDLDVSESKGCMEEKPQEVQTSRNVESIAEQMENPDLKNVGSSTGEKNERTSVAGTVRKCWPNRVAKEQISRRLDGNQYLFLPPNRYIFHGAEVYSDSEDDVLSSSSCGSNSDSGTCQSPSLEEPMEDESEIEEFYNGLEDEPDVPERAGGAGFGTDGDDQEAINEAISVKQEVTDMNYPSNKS
Summary of the method: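 SIRT1 at 14 nM final with 50 μM p53(Myr)-AMC and 500 μM NAD⁺ in Tris-HCl pH 8.0/NaCl/DTT/Triton buffer, 0.5% DMSO, 3 h at room temperature. Trypsin (100 nM final) plus nicotinamide (1 mM final) then added. Fluorescence Ex 355/Em 460 nm read every 5 min for 20 min at 37 °C. n = 3.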

[7] = target: T1, NAD-dependent protein deacetylase sirtuin-2 (Homo sapiens); assay: Inhibition of recombinant human SIRT2 deacylation activity at 1 uM using Fluor de Lys Sirt2 as substrate measured at 5 mins interval for 30 mins in presence of NAD+ by fluorescence assay relative to control
[8] = target: T2, NAD-dependent protein deacetylase sirtuin-1 (Homo sapiens); assay: Inhibition of recombinant human C-terminal His6-tagged SIRT1 (Met1 to Ser747 residues) defatty-acylase activity expressed in Escherichia coli at 2 uM using SFP3 as substrate measured at 5 mins interval for 60 mins in presence of NAD+ by fluorescence assay relative to control
[9] = target: T3, NAD-dependent protein deacetylase sirtuin-3, mitochondrial (Homo sapiens) (UniProt Q9NTG7); assay: Inhibition of recombinant human SIRT3 (118 to 399 residues) demyristoylase activity expressed in Escherichia coli at 1 uM using p53(Myr)-AMC as substrate measured after 3 hrs in presence of NAD+ and trypsin by fluorescence assay relative to control
T3 sequence (whole entry): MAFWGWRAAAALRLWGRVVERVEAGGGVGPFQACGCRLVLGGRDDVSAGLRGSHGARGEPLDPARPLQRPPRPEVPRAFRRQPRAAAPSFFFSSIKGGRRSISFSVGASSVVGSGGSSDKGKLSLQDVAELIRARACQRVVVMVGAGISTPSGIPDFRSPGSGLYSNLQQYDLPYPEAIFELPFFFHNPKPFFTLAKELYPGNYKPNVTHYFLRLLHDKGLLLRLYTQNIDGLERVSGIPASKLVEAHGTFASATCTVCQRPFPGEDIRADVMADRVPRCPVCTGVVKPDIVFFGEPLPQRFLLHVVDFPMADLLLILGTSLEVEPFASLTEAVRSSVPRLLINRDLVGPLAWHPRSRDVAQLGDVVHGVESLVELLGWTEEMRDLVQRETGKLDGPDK
Summary of the method: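 SIRT3 at 120 nM with 50 μM p53(Myr)-AMC and 500 μM NAD⁺ in Tris-HCl pH 8.0/NaCl/DTT/Triton buffer, 0.5% DMSO, 3 h at room temperature. Trypsin (100 nM) plus nicotinamide (1 mM) then added. Fluorescence Ex 355/Em 460 nm every 5 min for 20 min at 37 °C. n = 3.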

[10] = target: T1, NAD-dependent protein deacetylase sirtuin-2 (Homo sapiens); assay: Inhibition of recombinant human SIRT2 defatty-acylase activity at 2 uM using SFP3 as substrate measured at 5 mins interval for 60 mins in presence of NAD+ by fluorescence assay relative to control
[11] = target: T1, NAD-dependent protein deacetylase sirtuin-2 (Homo sapiens); assay: Inhibition of recombinant human SIRT2 demyristoylase activity at 1 uM using p53(Myr)-AMC as substrate measured after 3 hrs in presence of NAD+ and trypsin by fluorescence assay relative to control
[12] = target: T3, NAD-dependent protein deacetylase sirtuin-3, mitochondrial (Homo sapiens); assay: Inhibition of recombinant human SIRT3 (118 to 399 residues) defatty-acylase activity expressed in Escherichia coli at 2 uM using SFP3 as substrate measured at 5 mins interval for 60 mins in presence of NAD+ by fluorescence assay relative to control
Summary of the method: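 SIRT3 at 60 nM final with 2.5 μM SFP3 and 500 μM NAD⁺ in Tris-HCl pH 8.0, 150 mM NaCl, 1 mM DTT, 0.05% Triton X-100. Final DMSO 0.2%, or 0.5% for AGK2/NAM. Fluorescence Ex 485/Em 535 nm every 5 min for 60 min at 37 °C. n = 3.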

[13] = target: T1, NAD-dependent protein deacetylase sirtuin-2 (Homo sapiens); assay: Inhibition of recombinant human SIRT2 defatty-acylase activity using SFP3 as substrate measured at 5 mins interval for 60 mins in presence of NAD+ by fluorescence assay

Chain of NAD-dependent protein deacylase sirtuin-6 (Homo sapiens) (Q8N6T7 whole entry, the tested form may be a part): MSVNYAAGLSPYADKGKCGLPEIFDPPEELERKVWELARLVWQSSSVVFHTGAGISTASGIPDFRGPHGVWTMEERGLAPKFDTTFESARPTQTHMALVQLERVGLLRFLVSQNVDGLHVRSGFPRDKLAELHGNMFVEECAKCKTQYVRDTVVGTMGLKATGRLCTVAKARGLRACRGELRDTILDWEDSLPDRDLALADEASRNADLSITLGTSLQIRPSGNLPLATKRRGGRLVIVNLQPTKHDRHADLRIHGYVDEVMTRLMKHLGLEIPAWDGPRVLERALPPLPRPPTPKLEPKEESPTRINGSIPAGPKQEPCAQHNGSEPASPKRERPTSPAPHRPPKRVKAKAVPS

inhibition [1]	inhibition [3]	inhibition [4]	inhibition [5]	SMILES	Activity (HeLa)	also measured
40%				CC[C@H](C)[C@H](NC(=O)[C@H](CCCNC(=N)N)NC(C)=O)C(=O)N[C@@H](CCCCNC(=O)Cc1ccc(/N=N/c2ccc(N(C)C)cc2)cc1)C(=O)N[C@@H](CCCNC(=N)N)C(=O)N[C@@H](Cc1ccc(O)cc1)C(N)=O (Ac-RIK(X4)RY-NH2)		TDI [2]: Active
	Dose-dependent effect	Active	Dose-dependent effect	CCCCCCCCCCCCCC(=S)NCCCC[C@H](NC(=O)[C@@H](NC(=O)[C@H](CCCNC(=N)N)NC(C)=O)[C@@H](C)CC)C(=O)N[C@@H](CCCNC(=N)N)C(=O)N[C@@H](Cc1ccc(O)cc1)C(N)=O (Ac-RI[Lys(thiomyristoyl)]RY-NH2)	inactive	
43%	Dose-dependent effect	Active	Dose-dependent effect	CC[C@H](C)[C@H](NC(=O)[C@H](CCCNC(=N)N)NC(C)=O)C(=O)N[C@@H](CCCCNC(=O)Cc1ccc(/N=N/c2ccc(O)cc2)cc1)C(=O)N[C@@H](CCCNC(=N)N)C(=O)N[C@@H](Cc1ccc(O)cc1)C(N)=O (Ac-RIK(X1)RY-NH2)	inactive	
-3.5%				CCCCCCCCCCCCCC(=O)NCCCC[C@H](NC(=O)OCc1ccccc1)C(=O)Nc1ccccc1		inhibition [6]: 1.7%; inhibition [7]: 42%; inhibition [8]: -0.59%; inhibition [9]: 1.7%; inhibition [10]: 2.8%; inhibition [11]: 5.2%; inhibition [12]: -2.3%
				O=C(Cc1ccc(/N=N/c2ccccc2)cc1)NCCCC[C@H](NC(=O)OCC1c2ccccc2-c2ccccc21)C(=O)O		inhibition [13]: inactive

— ChEMBL document CHEMBL4304758, “Development of Peptide-Based Sirtuin Defatty-Acylase Inhibitors Identified by the Fluorescence Probe, SFP3, That Can Efficiently Measure Defatty-Acylase Activity of Sirtuin” (J Med Chem, 2019)
